From the array DNA melting data of Ke et al. (doi:10.1101/2024.01.08.574731) come the findings set out here.

Series [1] in a line: folding enthalpy; higher = less favourable; fluorescence melt of hairpins on a sequencing array, two-state fit. The note with it: sodium 0.088 M. Put shortly: (§1)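 Melting temperature and folding enthalpy were derived from bootstrapped two-state fits. The fitted temperatures were raised by 9.35 °C to agree with UV melts, and four replicates were combined by inverse variance. The underlying data were Cy3 fluorescence images of library hairpins, with annealed Cy3 and quencher oligos, on a sequenced MiSeq flow cell in 50 mM Na-HEPES pH 8.0, 25 mM NaCl, taken in 2.5 °C steps up to 60 °C, normalised to pre-quench Cy3 and to control constructs.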

The nature of series [2]: melting temperature; fluorescence melt of hairpins on a sequencing array, two-state fit, raised by 9.35 °C to match UV melts. The conditions noted are these: sodium 0.088 M. Put shortly:
as §1

Consider GATCGCAGTTGCGATC ((((((....)))))), for which the folding enthalpy in series [1] is -41.1 kcal/mol. Also, in series [2], the Tm was found to be 68.6 °C.
Taken in the same sequence, the figures for GATCGCATTGGCGATC ((((((....)))))) were -33.2 kcal/mol and 68.8 °C.
In the case of GATCGCCAGGCGATC ((((((...)))))), in series [1], the folding enthalpy was -35.1 kcal/mol. Also, the Tm in series [2] is 67.1 °C.
The matching figures for GATCGCCAGTGCGATC ((((((....)))))): -34.9 kcal/mol and 64.4 °C.
Taken in the same sequence, the figures for GATCGCCATCGCGATC ((((((....)))))) were -31.5 kcal/mol and 65 °C.
For the sequence GATCGCCCATGCGATC ((((((....)))))), the folding enthalpy in series [1] was -36.2 kcal/mol. For the same sequence, the Tm in series [2] was determined as 67.6 °C.
The matching figures for GATCGCCCCCGCGATC ((((((....)))))): -37.6 kcal/mol and 66.8 °C.
As to GATCGCCCCTGCGATC ((((((....)))))), in series [1], the folding enthalpy is -33.6 kcal/mol. Also, the Tm in series [2] came to 67.2 °C.
On to GATCGCCCGGCGATC ((((((...)))))), for which the folding enthalpy in series [1] was -40.9 kcal/mol. Besides, in series [2], the Tm was found to be 68.5 °C.
The matching figures for GATCGCCCTGCGATC ((((((...)))))): -32 kcal/mol and 67.8 °C.
Taken in the same sequence, the figures for GATCGCCGAAAGGCAATC (((.(((....))).))) were -17.1 kcal/mol and 44.8 °C.
The matching figures for GATCGCCGAAAGGCCATC (((.(((....))).))): -14.5 kcal/mol and 38.6 °C.
GATCGCCGCCGCGATC ((((((....)))))): in series [1], the folding enthalpy is -36 kcal/mol. Besides, the Tm in series [2] stood at 66.6 °C.
For GATCGCCGTTGCGATC ((((((....)))))), the folding enthalpy in series [1] was -53.2 kcal/mol. In addition, in series [2], the Tm stood at 66.2 °C.
As for GATCGCCTCGCGATC ((((((...)))))), the folding enthalpy in series [1] is -30.2 kcal/mol. Besides, in series [2], the Tm was determined as 68.7 °C.
Taken in the same sequence, the figures for GATCGCCTGGCGATC ((((((...)))))) were -35.7 kcal/mol and 67.9 °C.
As to GATCGCCTTTGCGATC ((((((....)))))), the folding enthalpy in series [1] is -38.6 kcal/mol. In series [2], the Tm turned out to be 67.8 °C.
The matching figures for GATCGCGAAAGCGAATC ((((((....))).))): -14 kcal/mol and 52.5 °C.
As to GATCGCGAAAGCGAGATC ((((((....)))..))), the folding enthalpy in series [1] is -13.8 kcal/mol. Moreover, the Tm in series [2] amounted to 60.6 °C.
The matching figures for GATCGCGAAAGCGGCATC ((((((....)))..))): -7.52 kcal/mol and 32.1 °C.
With GATCGCGAAAGCGTAATC ((((((....)))..))), the folding enthalpy in series [1] was -8.8 kcal/mol. In series [2], the Tm worked out at 29.2 °C.
The matching figures for GATCGCGAAAGCGTCATC ((((((....)))..))): -7.57 kcal/mol and 33.8 °C.
Take GATCGCGATTGCGATC ((((((....)))))): the folding enthalpy in series [1] was -34.2 kcal/mol. The Tm in series [2] was 68.7 °C.
Consider GATCGCGGAAACGCAATC (((.(((....))).))), for which, in series [1], the folding enthalpy was -22.6 kcal/mol. Further, the Tm in series [2] was 41.3 °C.
The matching figures for GATCGCGGAAACGCGGTC ((.((((....)))).)): -22.8 kcal/mol and 62.8 °C.
For GATCGCGTGGCGATC ((((((...)))))), the folding enthalpy in series [1] is -32.6 kcal/mol. The Tm in series [2] was determined as 69 °C.
Taken in the same sequence, the figures for GATCGCGTGTGCGATC ((((((....)))))) were -29.3 kcal/mol and 68.5 °C.
In the case of GATCGCTAAAGCGATC ((((((....)))))), the folding enthalpy in series [1] was -27.7 kcal/mol. Besides, the Tm in series [2] amounted to 67.1 °C.
Taken in the same sequence, the figures for GATCGCTACTGCGATC ((((((....)))))) were -34.5 kcal/mol and 68.5 °C.
The matching figures for GATCGCTAGAGCGATC ((((((....)))))): -34.2 kcal/mol and 67.6 °C.
The matching figures for GATCGCTAGGCGATC ((((((...)))))): -36.8 kcal/mol and 68.4 °C.
In the case of GATCGCTCAGGCGATC ((((((....)))))), in series [1], the folding enthalpy is -36.1 kcal/mol. The Tm in series [2] is 67.9 °C.
As to GATCGCTCGGGCGATC ((((((....)))))), the folding enthalpy in series [1] was -38.6 kcal/mol. For the same sequence, the Tm in series [2] turned out to be 69.2 °C.
The matching figures for GATCGCTCGTGCGATC ((((((....)))))): -41.6 kcal/mol and 67.2 °C.
Taken in the same sequence, the figures for GATCGCTGAGGCGATC ((((((....)))))) were -38.1 kcal/mol and 68.5 °C.
The matching figures for GATCGCTTACGCGATC ((((((....)))))): -31.8 kcal/mol and 68.6 °C.
Consider GATCGCTTATGCGATC ((((((....)))))), for which the folding enthalpy in series [1] is -33.8 kcal/mol. For the same sequence, in series [2], the Tm came out at 68.1 °C.
On to GATCGCTTCCGCGATC ((((((....)))))), for which the folding enthalpy in series [1] is -36 kcal/mol. For the same sequence, in series [2], the Tm is 67.2 °C.
